DENV2 CPE = protects cells from dengue virus 2 cytopathic effect | CPE inhibition, % at 9.99 µM | 350,000 tested, 1.7% active | DENV2-infected cells, cytopathic effect rescue, plate reader; in the data active = CPE inhibition above about 20%, passing the limit was not always enough; tested in BHK-21 cells;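 also: 0% = median of neutral control wells and 100% = median of positive control wells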
rRNA inh HTS = inhibitors of bacterial rRNA selective over humanized ribosomes | E. coli WT GFP vs humanized-ribosome RFP mutants, fluorescence, 24 h; active compounds read low; DMSO median 0, no signal -100 | GFP signal change (wild-type ribosome), % (no concentration beside the values) | 350,000 tested, 1.6% active;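 active = significant combined selectivity score with lowered wild-type GFP, culture density cut under 30%, mutant RFP and density less affected; inactive = any of these conditions unmet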
AF4-AF9 inh = MLL-AF4/AF9 protein interaction inhibition | AlphaScreen, biotin-AF4 peptide binding to FLAG-AF9 | AID 651704 | inhibition, % at 10 µM | P42568 | 350,000 tested, 0.47% active;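 active = every replicate reaching a set inhibition limit, whatever the replicate mean, cut at about 25% in these data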;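 also: 0% = plate neutral control median and 100% = total signal loss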
S100A4 inh HTS = inhibitors of human S100A4 binding to myosin IIA peptide | S100A4/TAMRA-MyoIIA peptide fluorescence polarization | AID 652163 | P26447 | 360,000 tested, 0.14% active | inhibition, % at 10.7 µM;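 active = mean inhibition of at least 70% across replicates, with every replicate also reaching that level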
Target sequence (P26447 whole entry, looked up): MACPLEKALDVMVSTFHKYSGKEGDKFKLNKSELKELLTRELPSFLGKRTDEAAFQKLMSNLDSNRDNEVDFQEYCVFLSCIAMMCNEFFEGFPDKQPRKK
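Material: human S100A4 monomer with TAMRA-labelled myosin IIA peptide; buffer or medium: HEPES pH 7.2 with CaCl2, KCl, NaCl, DTT, Triton; compound dosing: one concentration per compound; schedule: 5 min incubation before reading; benchmarks: neutral control DMSO, positive control TFP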
Cneo AK release = Cryptococcus neoformans lysis via adenylate kinase release | C. neoformans lysis, adenylate kinase release luminescence, 4 h; normalised: neutral wells 0, clomiphene wells 100 | lysis activity, % at 15 µM | 360,000 tested, 0.2% active | AID 651654;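 active = mean lysis activity across replicates of at least 80%, whatever share of replicates individually reach that level; inactive = mean lysis activity below 80%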
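Assay system: Cryptococcus neoformans yeast cells / Dosing: single-point compound dose / Timing: 4 h at 37 °C static, read 1 h later / Measured by: luminescence of released adenylate kinase using an AK detection reagent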
PfHsp90 set2 = reduces growth (ATP signal) of yeast expressing P. falciparum Hsp90. inhibition, % at 9.4 µM. AID 504621. S. cerevisiae expressing PfHsp90, BacTiter-Glo ATP, 48 h; yeast lacking PDR1 and PDR3 efflux regulators. 310,000 tested, 0.32% active;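 active = every replicate shows inhibition above about 80%, whatever the replicate mean, limit read from the data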;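 also: 0% = DMSO neutral controls and 100% = 20 µM radicicol positive controls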
Active calls of the source: *; ? = inconclusive; . = no result given. Hits are enriched below; roughly 3.2% of the tested compounds scored in any of these assays.

SMILES	DENV2 CPE	rRNA inh HTS	AF4-AF9 inh	S100A4 inh HTS	Cneo AK release	PfHsp90 set2
Cc1ccc(Cn2ccsc2=NC(=O)COC(=O)c2ccc(O)cc2O)cc1	-6.1	-25.5*	-0.9	-4.4	-12.6	10.1
C[C@@H]1CCCCO[C@H](CN(C)S(=O)(=O)c2ccc(Cl)cc2)[C@@H](C)CN([C@H](C)CO)C(=O)c2cc(NC(=O)Nc3ccc(F)cc3)ccc2O1	8.4	2.2	-4.1	2.7	-5.9	.
O=c1c2ccccc2sn1-c1ccccc1	.	.	.	.	-0.9	87.9*
O=C(C[C@@H]1C=C[C@@H](NS(=O)(=O)c2ccccc2)[C@H](CO)O1)N1CCC(Cc2ccccc2)CC1	?	2.1	3.6	1.7	.	.
CO[C@H]1CC[C@@H]2CCOc3ccc(C#N)cc3C(=O)N(C)C[C@@H](OC)[C@@H](C)C(=O)N(C)C[C@H]1O2	-2.9	2.1	0.7	2.6	2.7	.
C[C@@H]1CCCCO[C@H](CN(C)C(=O)c2ccccc2)[C@@H](C)CN([C@H](C)CO)C(=O)c2cc(NC(=O)Nc3ccc4c(c3)OCO4)ccc2O1	3.3	0.6	0.2	5.8	-3.6	.
C[C@H](CO)N1C[C@H](C)[C@@H](CN(C)Cc2ccc(C(=O)O)cc2)Oc2ccc(NC(=O)NC3CCCCC3)cc2C1=O	44.9*	-1.9	-2.3	5.2	-0.4	.
COc1cc(/C=N/NC(=S)NC2CC3CCC2C3)ccc1O (stereo not drawn)	4.6	-25.9*	9.8	21.2	6.6	-1.8
O=C(C[C@H]1CC[C@@H]2[C@H](COC[C@H](O)CN2CC2CCOCC2)O1)NCc1ccc(Cl)cc1	-2.2	-2.3	-2.2	10.1	86.3*	.
CCN(Cc1ccccc1)C(=O)C1CCN(c2ncnc3c2nc2n3CCCCC2)CC1	-3.1	-25.3*	-4.3	-0.6	-0.8	2.0
CC(C)COCC(O)CCC(=O)NNC(=S)Nc1ccccc1 (stereo not drawn)	94.0*	5.0	-3.9	-1.7	.	14.9
CCCNC(=O)Nc1ccc2c(c1)OC[C@H](C)N(C(=O)c1ccccc1F)C[C@@H](C)[C@H](OC)CN(C)C2=O	40.1*	-0.5	-13.4	-3.6	0.0	.
CCCCCc1ccc(-c2ccc(OC)cc2)nc1	-2.4	-24.5*	-3.7	-2.2	-1.4	27.1
COc1cccc(CNC(=O)C[C@H]2CC[C@H]3[C@@H](COc4ccc(NC(C)=O)cc4C(=O)N3C)O2)c1	28.1*	1.5	-2.9	1.0	.	.
CNC[C@H]1Oc2ncc(C#CCC(C)C)cc2C(=O)N([C@H](C)CO)C[C@H]1C	-3.0	3.2	-0.6	-26.3	90.3*	.
CC(=O)NC(Cc1ccc(F)c(F)c1)C(=O)NC1CCN(c2c(Cc3ccccc3)c(C)nc3ncnn23)CC1 (stereo not drawn)	.	-5.7	-0.3	-8.1	-0.9	-8.2
CC(=O)C[C@@H]1OC[C@H](Cc2ccccc2)N1S(=O)(=O)c1ccc(C)cc1	-9.7	-28.0*	-1.2	-2.4	.	.
C[C@@H]1CN([C@@H](C)CO)C(=O)c2cc(C#CC3CCCCC3)cnc2O[C@H]1CN(C)Cc1ccncc1	-2.3	-10.4	12.2	-16.1	9.4	.
N/C(=N\OC(=O)Cc1ccc(Cl)cc1)c1ccncc1	2.9	-21.5*	3.2	2.5	.	-6.1
O=C(N/N=C/c1ccc(Br)cc1)c1ccccc1-n1cccc1	12.1	-41.2*	-11.4	-6.5	.	0.8
CCC(=O)OCOc1ccc(/C=C2/CCC(CN(C)C)C2=O)cc1 (stereo not drawn)	-6.8	.	-2.9	1.0	.	143.0*
Cc1ccc(S(=O)(=O)N(C)C[C@H]2Oc3c(NC(=O)c4nc5ccccc5s4)cccc3C(=O)N([C@H](C)CO)C[C@@H]2C)cc1	-1.7	-5.2	-0.3	3.8	-9.0	.
O=C(C=Cc1cccc(O)c1)c1ccccc1O	-6.4	-35.1	9.8	-1.4	-11.5	104.0*
CC(C)CC#Cc1ccc2c(c1)O[C@H](CN(C)C(=O)C1CCC1)[C@H](C)CN([C@@H](C)CO)S2(=O)=O	4.8	-7.8	3.3	31.3	3.9	.
COc1ccc(NC(=O)c2oc3ccccc3c2NC(=O)C2CCCO2)cc1OC (stereo not drawn)	.	-36.8*	7.2	8.0	3.2	.
